The subject of assay [1] is HL-60. Nature of the assay: Antiproliferative activity against human HL60 cells after 48 hrs by trypan blue method. Format: functional, cell-based. Conditions: HL-60, 48 h. The method in brief: (§1)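 Growth inhibition read by counting cells with an automatic cell counter after 48 h of compound exposure. IC50 is the concentration inhibiting 50% of cell growth.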
The subject of assay [2] is K562. Nature of the assay: Antiproliferative activity against human K562 cells after 48 hrs by trypan blue method. The format is functional, cell-based. Conditions: K562, 48 h. The method in brief: as §1
Assay [3] relates to K562. Nature of the assay: Induction of apoptosis in human K562 cells assessed as morphological changes after 48 hrs by annexin V assay. Format: functional, cell-based. The following applies: K562, 48 h. The method in brief:
(§2)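 HL60 or K562 cells treated for 48 h. Apoptosis scored by morphological assay and annexin V test. AC50 is the concentration inducing apoptosis in 50% of cells.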

Assay [4] has as its system K562. The assay is described as follows: Cell cycle arrest in human K562 cells by accumulation at G1 phase at 30 uM after 24 hrs using propidium iodide staining by FACS. Format: functional. The method in brief:
(§3)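 K562 cells treated for 24, 48 or 72 h. Cells stained with propidium iodide and cell-cycle phase distribution analysed by flow cytometry against untreated cells. The sub-G0–G1 peak was taken as apoptotic.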

Assay [5] concerns K562. Nature of the assay: Cell cycle arrest in human K562 cells by accumulation at S phase at 30 uM after 24 hrs using propidium iodide staining by FACS. Format: functional. The method in brief:
as §3
For orientation: Flow cytometry measures light scatter and fluorescence of single cells or particles in a stream.

In assay [6] the test system is K562. The assay is described as follows: Cell cycle arrest in human K562 cells by accumulation at G2/M phase at 30 uM after 24 hrs using propidium iodide staining by FACS. Format: functional. The method in brief: as §3
Assay [7] concerns K562. Nature of the assay: Cell cycle arrest in human K562 cells by accumulation at sub-G1 (apoptotic) phase at 30 uM after 24 hrs using propidium iodide staining by FACS. The format is functional. The method in brief: as §3
The subject of assay [8] is K562. The assay is described as follows: Cell cycle arrest in human K562 cells by accumulation at G1 phase at 30 uM after 48 hrs using propidium iodide staining by FACS. The format is functional. The method in brief: as §3
For assay [9], the system named is K562. Nature of the assay: Cell cycle arrest in human K562 cells by accumulation at S phase at 30 uM after 48 hrs using propidium iodide staining by FACS. Format: functional. The method in brief: as §3
In assay [10] the test system is K562. The assay is described as follows: Cell cycle arrest in human K562 cells by accumulation at G2/M phase at 30 uM after 48 hrs using propidium iodide staining by FACS. The format is functional. The method in brief:
as §3

The subject of assay [11] is K562. The assay is described as follows: Cell cycle arrest in human K562 cells by accumulation at sub-G1 (apoptotic) phase at 30 uM after 48 hrs using propidium iodide staining by FACS. Format: functional. The method in brief: as §3
Assay [12] has as its system K562. Nature of the assay: Cell cycle arrest in human K562 cells by accumulation at G1 phase at 30 uM after 72 hrs using propidium iodide staining by FACS. Format: functional. The method in brief: as §3
Assay [13] has as its system K562. The assay is described as follows: Cell cycle arrest in human K562 cells by accumulation at S phase at 30 uM after 72 hrs using propidium iodide staining by FACS. Format: functional. The method in brief:
as §3

The subject of assay [14] is K562. Nature of the assay: Cell cycle arrest in human K562 cells by accumulation at G2/M phase at 30 uM after 72 hrs using propidium iodide staining by FACS. The format is functional. The method in brief:
as §3

Assay [15] has as its system K562. The assay is described as follows: Cell cycle arrest in human K562 cells by accumulation at sub-G1 (apoptotic) phase at 30 uM after 72 hrs using propidium iodide staining by FACS. The format is functional. The method in brief: as §3
In assay [16] the test system is K562. Nature of the assay: Induction of apoptosis in human K562 cells assessed as decrease in Bcl-2 expression at 30 uM after 24 hrs by flow cytometry. Format: functional. Further details: scale not given: the % may be the effect or the level left. The method in brief:
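K562 cells cultured 24 h with compound at 30 μM or without (control). Intracellular Bcl-2 read by flow cytometry after staining with FITC-conjugated anti-Bcl-2 monoclonal antibody. Treated histograms compared with control histograms.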

Assay [17] has as its system HL-60. Nature of the assay: Induction of apoptosis in human HL60 cells assessed as induction of cell differentiation marker CD61 expression at 10 uM after 120 hrs by flow cytometry. The format is functional, cell-based. The method in brief:
(§4)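 HL60 or K562 cells exposed to 10 μM compound or no compound (control) for 120 h (5 days). Surface CD11c and CD61 read by flow cytometry with PE- or FITC-conjugated monoclonal antibodies. Treated cells compared with untreated cells.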

In assay [18] the test system is HL-60. The assay is described as follows: Induction of apoptosis in human HL60 cells assessed as induction of cell differentiation marker CD11c expression at 10 uM after 120 hrs by flow cytometry. Format: functional, cell-based. The method in brief:
as §4

The subject of assay [19] is K562. Nature of the assay: Induction of apoptosis in human K562 cells assessed as induction of cell differentiation marker CD61 expression at 10 uM after 120 hrs by flow cytometry. The format is functional, cell-based. The method in brief: as §4
Assay [20] concerns K562. Nature of the assay: Induction of apoptosis in human K562 cells assessed as induction of cell differentiation marker CD11c expression at 10 uM after 120 hrs by flow cytometry. The format is functional, cell-based. The method in brief: as §4
The subject of assay [21] is HL-60. Nature of the assay: Induction of apoptosis in human HL60 cells assessed as morphological changes after 48 hrs by annexin V assay. The following applies: HL-60, 48 h. The format is functional, cell-based. The method in brief:
as §2

A short description of assay [22]: Cytotoxicity against human lymphocytes after 48 hrs by trypan blue method. Format: cell-based. Conditions: Lymphocyte, read-out: IC50. The method in brief:
as §1

In assay [23] the test system is K562. The assay is described as follows: Cell cycle arrest in human K562 cells by accumulation at G1 phase at 130 uM after 24 hrs using propidium iodide staining by FACS. The format is functional. The method in brief:
as §3

Assay [24] concerns K562. Nature of the assay: Cell cycle arrest in human K562 cells by accumulation at S phase at 130 uM after 24 hrs using propidium iodide staining by FACS. The format is functional. The method in brief: as §3
Assay [25] deals with K562. Nature of the assay: Cell cycle arrest in human K562 cells by accumulation at G2/M phase at 130 uM after 24 hrs using propidium iodide staining by FACS. Format: functional. The method in brief:
as §3

In assay [26] the test system is K562. Nature of the assay: Cell cycle arrest in human K562 cells by accumulation at A phase at 130 uM after 24 hrs using propidium iodide staining by FACS. Format: functional. The method in brief:
as §3

Assay [27] has as its system K562. The assay is described as follows: Cell cycle arrest in human K562 cells by accumulation at G1 phase at 130 uM after 48 hrs using propidium iodide staining by FACS. The format is functional. The method in brief: as §3
Assay [28] relates to K562. The assay is described as follows: Cell cycle arrest in human K562 cells by accumulation at S phase at 130 uM after 48 hrs using propidium iodide staining by FACS. Format: functional. The method in brief:
as §3

Assay [29] has as its system K562. Nature of the assay: Cell cycle arrest in human K562 cells by accumulation at G2/M phase at 130 uM after 48 hrs using propidium iodide staining by FACS. Format: functional. The method in brief: as §3
Assay [30] deals with K562. The assay is described as follows: Cell cycle arrest in human K562 cells by accumulation at A phase at 130 uM after 48 hrs using propidium iodide staining by FACS. The format is functional. The method in brief:
as §3

Assay [31] has as its system K562. Nature of the assay: Cell cycle arrest in human K562 cells by accumulation at G1 phase at 130 uM after 72 hrs using propidium iodide staining by FACS. The format is functional. The method in brief: as §3
For assay [32], the system named is K562. The assay is described as follows: Cell cycle arrest in human K562 cells by accumulation at S phase at 130 uM after 72 hrs using propidium iodide staining by FACS. The format is functional. The method in brief: as §3
For assay [33], the system named is K562. The assay is described as follows: Cell cycle arrest in human K562 cells by accumulation at G2/M phase at 130 uM after 72 hrs using propidium iodide staining by FACS. The format is functional. The method in brief:
as §3

Assay [34] concerns K562. The assay is described as follows: Cell cycle arrest in human K562 cells by accumulation at A phase at 130 uM after 72 hrs using propidium iodide staining by FACS. Format: functional. The method in brief:
as §3

Calls of active or inactive are those of the source. The calls are words filed in the database; no cut-off is given here.

For orientation: IC50 means the concentration at which inhibition is half-maximal. What is called AC50 is the concentration giving half of the maximal activity seen.

Regarding `CC1(C)OC(=O)C2(C(=O)O1)[C@@H](c1ccc(-c3ccc(CO)cc3)cc1)CC(=O)C[C@H]2c1ccccc1`, the figures for the concentration for half-maximal inhibition (IC50) with HL-60 [1] and with K562 [2] were 20 µM and 38 µM, respectively.

In the case of `O=C1C[C@H](c2ccc(O)cc2)C2(C(=O)c3ccccc3C2=O)[C@H](c2ccc(O)cc2)C1`, the IC50 was 28 µM with HL-60 [1] and 73 µM in the assay on K562 [2].

In the assay with K562 [2], `Oc1ccc(-c2ccc(-c3cc(O)cc(O)c3)cc2)cc1` registered an IC50 of 20 µM. For the same compound, the AC50 in the assay with K562 [3] turned out to be 75 µM.

`CC1(C)OC(=O)C2(C(=O)O1)[C@@H](c1ccc(-c3ccc(-c4ccc(O)cc4)cc3)cc1)CC(=O)C[C@H]2c1ccccc1`: the Activity came to 65% in the assay on K562 [4]; 26% with K562 [5]; 11% in the assay with K562 [6]; 2% in the assay with K562 [7]; 72% in the assay on K562 [8]; 22% in the assay with K562 [9]. In addition, the Activity in the assay with K562 [10] is 6%; with K562 [11] it was 2%; in the assay with K562 [12], 72%; in the assay with K562 [13] it was 20%; with K562 [14], 8%; with K562 [15], 2%. For the same compound, the Activity with K562 [16] is on record as 4.9%. The result with HL-60 [17] and in the assay with HL-60 [18] was Active. For the same compound, the result in the assay with K562 [19] and in the assay with K562 [20] was inactive. In addition, the IC50 came out at 16 µM in the assay with HL-60 [1], 8 µM in the assay with K562 [2] and 185 µM in [22]. For the same compound, the AC50 is 32 µM in the assay with HL-60 [21] (read-out: AC50) and above 100 µM in the assay on K562 [3] (read-out: AC50).

In the case of `O=C1C[C@H](c2ccccc2)C2(C(=O)c3ccccc3C2=O)[C@H](c2ccccc2)C1`, the Activity in the assay on K562 [23] is reported as 27%; in the assay with K562 [24], 61%; in the assay with K562 [25] it was 12%; with K562 [26], 13%; in the assay on K562 [27] it was 26%; with K562 [28], 40%. Further, the Activity in the assay on K562 [29] came to 34%; with K562 [30] it was 18%; with K562 [31], 7%; with K562 [32], 21%; in the assay with K562 [33], 72%; in the assay with K562 [34] it was 20%. The IC50 in the assay on HL-60 [1] is 20 µM; in the assay on K562 [2], 98 µM.

Consider `CC1(C)OC(=O)C2(C(=O)O1)[C@@H](c1c[nH]c3ccccc13)CC(=O)C[C@H]2c1ccccc1`, for which the IC50 is 62 µM with HL-60 [1] and above 100 µM in the assay on K562 [2].

Regarding `Oc1ccc(-c2cc(O)cc(O)c2)cc1`, the IC50 in the assay with HL-60 [1] and with K562 [2] was above 80 µM throughout. For the same compound, the AC50 in the assay on HL-60 [21] and in the assay with K562 [3] (read-out: AC50) was above 80 µM each time.

For `O=C1C[C@H](c2ccc(-c3ccc(CO)cc3)cc2)C2(C(=O)c3ccccc3C2=O)[C@H](c2ccccc2)C1`, the Activity was determined as 47% in the assay with K562 [4]; 34% in the assay with K562 [5]; 19% in the assay with K562 [6]; 4% in the assay on K562 [7]; 48% in the assay with K562 [8]; 30% with K562 [9]. Moreover, the Activity in the assay on K562 [10] is on record as 22%; in the assay on K562 [11], 6%; in the assay on K562 [12], 48%; in the assay with K562 [13], 32%; with K562 [14], 20%; with K562 [15] it was 11%. The Activity in the assay with K562 [16] was determined as 4.3%. In addition, the outcome in the assay on HL-60 [17] and with HL-60 [18] was Active. The result with K562 [19] and with K562 [20] was inactive. In addition, the IC50 turned out to be 6 µM with HL-60 [1], 14 µM with K562 [2] and 286 µM in assay [22]. Besides, the AC50 in the assay on HL-60 [21] (read-out: AC50) turned out to be 12 µM; in the assay with K562 [3], 80 µM.

For the origin of these results see ChEMBL document CHEMBL1155236, “Identification of biphenyl-based hybrid molecules able to decrease the intracellular level of Bcl-2 protein in Bcl-2 overexpressing leukemia cells” (J Med Chem, 2009).
